Tests used:
Rattus norvegicus [1] = test: Toxicity in Sprague-Dawley rat assessed as increase in body weight at 10 mg/kg/day measured on day 16 (reference value: 195 +/- 16%); format: organism-based; conditions: in vivo
Rattus norvegicus [2] = test: Hypocholesterolemic activity in Sprague-Dawley rat assessed as serum cholesterol level at 10 mg/kg/day, po administered via intubation measured on day 10 by Liebermann-Burchard method relative to control; format: functional
Outline: (§1)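 Male Sprague-Dawley rats given compound homogenized in 1% CMC once daily at 11:00 a.m. by oral intubation needle (0.2 cc), doses calculated on weekly body weights; tail-vein blood drawn 24 h after last dose; nonhemolyzed serum (30 μ) assayed by modified Liebermann-Burchard method; N = 8; % of control, mean ± SD; Student's t test.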

Rattus norvegicus [3] = test: Hypocholesterolemic activity in Sprague-Dawley rat assessed as serum cholesterol level at 10 mg/kg/day, po administered via intubation measured on day 4 by Liebermann-Burchard method relative to control; format: functional; outline: as §1
Rattus norvegicus [4] = test: Hypocholesterolemic activity in Sprague-Dawley rat assessed as serum cholesterol level at 10 mg/kg/day, po administered via intubation measured on day 16 by Liebermann-Burchard method relative to control; format: functional; outline: as §1
Rattus norvegicus [5] = test: Toxicity in Sprague-Dawley rat assessed as increase in body weight at 10 mg/kg/day measured on day 10 (reference value: 160 +/- 13%); format: organism-based; conditions: in vivo
Rattus norvegicus [6] = test: Uterotrophic activity in ovariectomized weaned Sprague-Dawley rat assessed as uterine weight at 10 mg/kg/day measured after 3 days (reference value: 100 +/- 15%); format: ADME, organism-based, Uterus; conditions: in vivo, 72 h
Outline: (§2)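 Weaned rats were ovariectomized and left untreated for 3 days. They were then dosed for 3 days with 17-ethinylestradiol 10 µg/kg/day or test compound 10 mg/kg/day, with 1% CMC as the vehicle control. Rats were then killed and the uterus removed, trimmed and weighed. Results are % of control uterine weight, mean ± SD; N = 7; Student's t test.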

Rattus norvegicus [7] = test: Uterotrophic activity in ovariectomized weaned Sprague-Dawley rat assessed as uterine weight at 10 ug/kg/day measured after 3 days (reference value: 100 +/- 15%); format: ADME, organism-based, Uterus; conditions: in vivo, 0.01 mg/kg, 72 h; outline: as §2

CCCCCCCCCCCCCC(=O)CC
Activity (Rattus norvegicus [1]): 212% | Activity (Rattus norvegicus [2]): 83% | Activity (Rattus norvegicus [3]): 64% | Activity (Rattus norvegicus [4]): 92% | Activity (Rattus norvegicus [5]): 167%

CCCCCCCCCCCCCCCC(C)=O
Activity (Rattus norvegicus [1]): 229% | Activity (Rattus norvegicus [6]): 76% | Activity (Rattus norvegicus [2]): 75% | Activity (Rattus norvegicus [3]): 83% | Activity (Rattus norvegicus [4]): 74% | Activity (Rattus norvegicus [5]): 165%

CCCCCCCCCCCCC(=O)CCC
Activity (Rattus norvegicus [1]): 213% | Activity (Rattus norvegicus [2]): 89% | Activity (Rattus norvegicus [3]): 65% | Activity (Rattus norvegicus [4]): 103% | Activity (Rattus norvegicus [5]): 175%

CCCCCCCCCC(=O)CCCCCC
Activity (Rattus norvegicus [1]): 207% | Activity (Rattus norvegicus [2]): 89% | Activity (Rattus norvegicus [3]): 89% | Activity (Rattus norvegicus [4]): 77% | Activity (Rattus norvegicus [5]): 169%

CCCCCCCCCCCCCCCCC(C)=O
Activity (Rattus norvegicus [1]): 242% | Activity (Rattus norvegicus [2]): 86% | Activity (Rattus norvegicus [3]): 79% | Activity (Rattus norvegicus [4]): 73% | Activity (Rattus norvegicus [5]): 175%

CCCCCCCCCCCCCC(C)=O
Activity (Rattus norvegicus [1]): 233% | Activity (Rattus norvegicus [2]): 113% | Activity (Rattus norvegicus [3]): 114% | Activity (Rattus norvegicus [4]): 98% | Activity (Rattus norvegicus [5]): 156%

C#C[C@]1(O)CC[C@H]2[C@@H]3CCc4cc(O)ccc4[C@H]3CC[C@@]21C [ETHINYL ESTRADIOL]
Activity (Rattus norvegicus [7]): 372%

CCCCCCCCC(=O)CCCCCCC
Activity (Rattus norvegicus [1]): 209% | Activity (Rattus norvegicus [2]): 97% | Activity (Rattus norvegicus [3]): 102% | Activity (Rattus norvegicus [4]): 72% | Activity (Rattus norvegicus [5]): 167%

CCOC(=O)C(C)(C)Oc1ccc(Cl)cc1 [CLOFIBRATE]
Activity (Rattus norvegicus [2]): 98% | Activity (Rattus norvegicus [3]): 100% | Activity (Rattus norvegicus [4]): 106%

CCCCCCCCCCCC(=O)CCCC
Activity (Rattus norvegicus [1]): 206% | Activity (Rattus norvegicus [2]): 89% | Activity (Rattus norvegicus [3]): 63% | Activity (Rattus norvegicus [4]): 94% | Activity (Rattus norvegicus [5]): 165%

CCCCCCCCCCC(=O)CCCCC
Activity (Rattus norvegicus [1]): 209% | Activity (Rattus norvegicus [2]): 92% | Activity (Rattus norvegicus [3]): 70% | Activity (Rattus norvegicus [4]): 100% | Activity (Rattus norvegicus [5]): 168%

Reference: ChEMBL document CHEMBL3272112, “Cycloalkanones. 8. Hypocholesterolemic activity of long-chain ketones related to pentadecanone” (J Med Chem, 1976)
